The values that follow come from ChEMBL document CHEMBL4052597, “Symmetrically Substituted Xanthone Amphiphiles Combat Gram-Positive Bacterial Resistance with Enhanced Membrane Selectivity” (J Med Chem, 2017).

The subject of assay [1] is Lipid bilayer. The experiment in a line: Induction of membrane damage in DOPC/cholesterol large unilamellar vesicles assessed as calcein leakage at compound to lipid ratio of 1:16 after 1 hr by fluorescence assay relative to control. Put shortly: (§1)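 100 nm calcein-loaded LUVs made by film hydration; lipid content set by total phosphorus assay. DOPC/cholesterol (3:1, w/w) mimics mammalian and DOPE/DOPG (3:1, w/w) bacterial membranes. Compound in DMF added at lipid-to-compound ratio 16 (6.25 µM compound), final DMF limited to 0.5%. Fluorescence monitored at ex 490/em 520 nm for 1 hour; replicated.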

In assay [2] the test system is Bacillus cereus. The experiment in a line: Antibacterial activity against Bacillus cereus ATCC 11778 after 24 hrs by two fold dilution assay. As to conditions: ATCC 11778, 24 h. It is filed as functional. In a few lines: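 Broth macro-dilution per CLSI in cation-adjusted Mueller-Hinton broth; compounds dissolved in DMF, diluted in PBS to 1000 µg/mL stock, then serial 2-fold dilutions in CA-MHB in tubes. Inoculum from 18-20 h TSA colonies (direct colony suspension), adjusted to about 5× 10^5 CFU/mL. MIC read after 24 h at 35 °C as lowest concentration with no visible growth; biological replicates.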

Assay [3] relates to Staphylococcus aureus. The assay can be described thus: Antibacterial activity against Staphylococcus aureus DM 4001R after 24 hrs by two fold dilution assay. It is filed as functional. Put shortly:
(§2)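 CLSI broth macrodilution in cation-adjusted Mueller-Hinton broth. Compounds were dissolved in DMF and diluted in PBS to a 1000 µg/mL stock, then serially 2-fold diluted in CA-MHB. The inoculum came from colonies on 18-20 h TSA plates (direct colony suspension), adjusted to ~5×10^5 CFU/mL. Incubation was 24 h at 35 °C. MIC is the lowest concentration with no visible growth versus control. Biological replicates.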

Assay [4] concerns Lipid bilayer. The assay can be described thus: Induction of membrane damage in DOPE/DOPG large unilamellar vesicles assessed as calcein leakage at compound to lipid ratio of 1:16 after 1 hr by fluorescence assay relative to control. In a few lines:
as §1

Assay [5] concerns Staphylococcus aureus. The experiment in a line: Antibacterial activity against methicillin-resistant Staphylococcus aureus DM 9808R after 24 hrs by two fold dilution assay. It is filed as functional. In a few lines:
as §2

The test system of assay [6] is Staphylococcus aureus. The experiment in a line: Disruption of cytoplasmic membrane in Staphylococcus aureus isolate DM4001R at 100 ug/ml after 3000 secs by SYTOX green dye based fluorescence assay. The class given is functional. In a few lines: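 Clinical S. aureus isolate DM4001R incubated with SYTOX Green plus compound; membrane permeabilization read as increased fluorescence intensity. Measurements replicated.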

For assay [7], the system named is Staphylococcus aureus. The assay can be described thus: Disruption of membrane in Staphylococcus aureus isolate DM4001R assessed as […] in ATP leakage at 200 ug/ml after 1 hr by ATP bioluminescent assay relative to control. The class given is functional. Set-up: scale not given: the % may be the effect or the level left. Put shortly: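 S. aureus DM4001 grown to exponential phase, washed three times in 20 mM PBS (pH 7), resuspended to OD600 0.2. Compound added, suspensions held 1 hour at 37 °C, then centrifuged. Supernatant mixed with luciferase/luciferin enzyme mix; extracellular ATP quantified by luminescence. Replicated.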

For assay [8], the system named is Staphylococcus aureus. The assay can be described thus: Antibacterial activity against methicillin-resistant Staphylococcus aureus DM 21455 after 24 hrs by two fold dilution assay. It is filed as functional. Conditions: DM 21455, 24 h. In a few lines: as §2
Assay [9] in a line: Selectivity index, ratio of HC50 for New Zealand White rabbit RBC to MIC for Bacillus cereus ATCC 11778. In a few lines: (§3)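 Ratio of HC50 to MIC. For HC50, fresh New Zealand White rabbit RBCs were pelleted (3000 rpm, 10 min), washed twice in PBS and mixed with serially diluted compounds (in DMF or PBS) at a final 4% v/v. After 60 min at 37 °C and centrifugation, supernatant absorbance was read at 576 nm. % hemolysis was normalised to 2% Triton X-100 (positive) and PBS/DMF (negative). MIC came from CA-MHB broth macrodilution, 24 h at 35 °C.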

Assay [10] can be described thus: Selectivity index, ratio of HC50 for New Zealand White rabbit RBC to MIC for methicillin-resistant Staphylococcus aureus DM 21455. Put shortly: as §3
The nature of assay [11]: Selectivity index, ratio of HC50 for New Zealand White rabbit RBC to MIC for Staphylococcus aureus DM 4001R. Put shortly:
as §3

Assay [12] can be described thus: Selectivity index, ratio of HC50 for New Zealand White rabbit RBC to MIC for methicillin-resistant Staphylococcus aureus DM 9808R. In a few lines: as §3

Values after ≈ are worked out from the molar mass of the structure shown. Active and inactive are the calls of the source. No cut-off for these calls is given here.

A word on the MIC: it is the lowest concentration found to suppress growth. For the compound `O=c1c2c(O)cc(O)cc2oc2cc(O)cc(O)c12`, the Activity is below 20% in assay [1], 11.7% in assay [4] and 6.9% in [7]. Also, the MIC in assay [2], in [3], in [5] and in assay [8] was above 50 µg/mL throughout. The result in assay [6] was inactive.
Regarding `COC(=O)[C@H](CCCNC(=N)N)NC(=O)COc1cc(OCC=C(C)C)cc2oc3cc(OCC=C(C)C)cc(OCC=C(C)C)c3c(=O)c12`, the Selectivity Index in assay [9], in assay [10], in [11] and in assay [12] was 21 to 42 throughout. Further, the MIC was 1.56 µg/mL (≈ 2.25 µM) in assay [2], 1.56 µg/mL (≈ 2.25 µM) in assay [3], 1.56 µg/mL (≈ 2.25 µM) in assay [5] and 0.78 µg/mL (≈ 1.13 µM) in assay [8].
